# This is a sample that favours compounds with a hit; in the whole collection about 5.6% have one here.
# aDG glyco act: alpha-DG glycosylation activation; activation, % at 10 µM; actives 0.22% (n = 360,000); Pro5-aDG cells, alpha-DG glycosylation AlphaScreen (IIH6); 0% Pro5, 100% B10-LARGE cell signal;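 active = activation of at least 8% versus controls, or a plate z-score of at least 8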;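 also: Pro5 are CHO cells carrying HIG-tagged alpha-DG that lacks glycosylation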
# CHOP inhibitor: blocks CHOP induction under ER stress; actives 3.8% (n = 220,000); inhibition, % at 10 µM; CHO-K1 CHOP-promoter luciferase, tunicamycin-induced, 15-18 h;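 active = compounds that reduced the stress-induced luciferase reporter signal by more than about 70% of percent inhibition, limit read from the data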;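 also: 0% = tunicamycin plus vehicle and 100% = wells without tunicamycin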
# XBP1 UPR activ: adaptive UPR (XBP1) activation; activation, % at 20 µM; CHO-XBP1 luciferase reporter, IRE1-XBP1 UPR activation, luminescence; percent of tunicamycin response, DMSO as zero; AID 463104; actives 0.33% (n = 330,000);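 active = versus positive control, 20 µM dose yields 30% or more activation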;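 also: 100% = tunicamycin at 10 µg/mL and 0% = DMSO only wells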
#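 Assay system: IRE1-XBP1 luciferase reporter CHO line. Input: 1000 cells/well. Buffer or medium: F12 with 10% serum. Doses: 20 µM, 1% DMSO. Times: overnight seeding at 37 °C, 6 h compound treatment at 37 °C. Technique: Steady-Glo luciferase glow luminescence, 10 min after reagent addition.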
# CHOP UPR activ: apoptotic UPR (CHOP) activation | AID 449763 | CHO-CHOP luciferase reporter, luminescence; percent of tunicamycin response over DMSO baseline | actives 0.34% (n = 330,000) | activation, % at 10 µM;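 active = at 10 µM dose, activation of 40% or more, normalized to positive control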;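 also: 100% = tunicamycin at 10 µg/mL and 0% = DMSO alone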
#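 Material: CHO-CHOP cells, stable luciferase reporter of PERK-eIF2a-CHOP signalling; quantity: 500 reporter cells seeded per well; buffer or medium: F12 medium containing 10% fetal bovine serum; compound: one dose, 10 µM in 0.5% DMSO; incubation: 6 h compound treatment, 37 °C; measured by: Steady-Glo luciferase luminescence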
# MPTP block: blocks calcium-induced mitochondrial swelling | isolated mouse mitochondria, Ca2+ swelling absorbance, 30 min | actives 1.4% (n = 360,000) | inhibition, % at 10 µM;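 active = inhibition of 50% or more, scaled per plate between neutral and stimulator controls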;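 also: 0% = DMSO wells given calcium and 100% = 1 mM EGTA wells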
# NR3A LBD binder: modulates the human NR3A ligand-binding domain | NR3A LBD differential scanning fluorimetry, Tm shift; 0% = protein alone, 100% = glycine-bound protein | actives 2.5% (n = 340,000) | Tm shift relative to glycine control, % at 25 µM;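 active = melting temperature shift of at least 10% of the positive control shift, at one fixed dose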
# Starred values were filed as active, the others as inactive; . = no result given.
SMILES,aDG glyco act,CHOP inhibitor,XBP1 UPR activ,CHOP UPR activ,MPTP block,NR3A LBD binder
CCN(CC)S(=O)(=O)c1ccc(C(=O)NC(=S)N2CCCCC2C)cc1 (stereo not given),0,.,.,.,0,.
O=c1c2ccccc2sc2nc(CCl)nn12,0,.,.,.,-1,0
CC1(c2ccc([N+](=O)[O-])cc2)CC(C)(C)N(C(=O)c2ccccc2)c2ccccc21 (stereo not given),.,81*,.,.,.,.
Cc1ccc(NS(=O)(=O)c2ccc(NC(=O)c3ccc(-c4ccccc4)cc3)cc2)c(C)c1,0,.,-2,6,0,10*
Cn1c(/C=N/Nc2nc3ccccc3[nH]2)nc2ccccc21,0,19,21,1,1,5
O=C(/C=C/c1ccccc1O)c1ccco1,0,.,17,8,-1,23*
Cc1ccc(NCc2nnc(SCC(=O)N3CCCc4ccccc43)o2)c(C)c1,0,75*,2,-1,3,2
CCSc1nc2sc3c(c2c(=O)[nH]1)CCc1ccccc1-3,0,84*,1,1,2,0
Cc1ccc(N2C(=S)N=C(Nc3ccccc3C)C23CCOC(C)(C)C3)cc1 (stereo not given),0,84*,-5,-2,0,0
O=C(CN(C(=O)CCC(=O)Nc1nccs1)c1ccccc1F)NCc1ccccc1,0,.,-5,1,-2,-1
CC(=O)Nc1ccc(CCNC(=O)c2ccc3ccccc3c2O)cc1,0,.,.,.,1,24*
COc1ccc2cc3c(N)nn(C(=O)c4cccc(F)c4)c3nc2c1,0,37,3,0,2,-3
CCCCCc1cc(=O)oc2c(C(CCN3CCCC(C)C3)c3cc(OC)c(OC)c(OC)c3)c(OC)cc(OC)c12 (stereo not given),-1,93*,10,21,9,-21
CCOC(=O)c1sc(NC(=O)CSc2ccccn2)c(C#N)c1C,0,79*,6,2,3,7
CC1CCC(NC(=O)c2cccc(S(=O)(=O)N3CCN(C)CC3)c2)CC1 (stereo not given),0,.,1,4,0,0

# Screening results deposited in PubChem by several laboratories.
